According to ChEMBL document CHEMBL3286272, “Synthesis, biological, and biophysical studies of DAG-indololactones designed as selective activators of RasGRP” (Bioorg Med Chem, 2014):
Activity calls are given as the source filed them. The calls are words filed in the database; no cut-off is given here.

Experiments:
[1] = molecular target: T1, RAS guanyl-releasing protein 1 (Homo sapiens, UniProt O95267); assay: Displacement of [3H]PDBu from recombinant RasGRP1 C1 domain (unknown origin) after 10 mins by scintillation counting analysis in presence of phosphatidylserine
T1 sequence (O95267 whole entry): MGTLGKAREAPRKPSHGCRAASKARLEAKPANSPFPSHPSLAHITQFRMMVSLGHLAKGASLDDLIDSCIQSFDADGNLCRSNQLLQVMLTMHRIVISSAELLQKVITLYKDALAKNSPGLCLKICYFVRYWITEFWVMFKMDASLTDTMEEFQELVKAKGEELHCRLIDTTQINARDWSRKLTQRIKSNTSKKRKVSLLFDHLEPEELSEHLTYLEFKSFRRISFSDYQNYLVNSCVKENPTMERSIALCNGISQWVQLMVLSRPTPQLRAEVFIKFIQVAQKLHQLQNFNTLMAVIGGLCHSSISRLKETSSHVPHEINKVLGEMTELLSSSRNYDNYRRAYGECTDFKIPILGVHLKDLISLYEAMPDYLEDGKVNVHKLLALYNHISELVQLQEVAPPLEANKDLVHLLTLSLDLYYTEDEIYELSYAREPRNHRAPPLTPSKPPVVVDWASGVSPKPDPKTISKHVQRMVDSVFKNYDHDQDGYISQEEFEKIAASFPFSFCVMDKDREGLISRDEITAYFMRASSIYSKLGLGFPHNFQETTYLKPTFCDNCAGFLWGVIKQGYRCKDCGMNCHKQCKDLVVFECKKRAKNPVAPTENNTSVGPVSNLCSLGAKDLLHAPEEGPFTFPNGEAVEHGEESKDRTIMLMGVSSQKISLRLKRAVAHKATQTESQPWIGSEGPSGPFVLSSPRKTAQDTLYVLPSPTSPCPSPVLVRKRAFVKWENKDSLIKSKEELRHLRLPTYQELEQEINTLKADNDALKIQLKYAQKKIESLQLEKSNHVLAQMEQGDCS
Summary of the method: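 [3H]PDBu binding competition with 100 μg/ml phosphatidylserine present; PKCα and RasGRP1-C1 assayed at 37°C for stability. Values are mean ± SEM of triplicate independent experiments.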

[2] = molecular target: T2, Protein kinase C alpha type (Homo sapiens, UniProt P17252); assay: Binding affinity to recombinant human GFP-tagged PKC-alpha expressed in CHOK1 cells assessed as induction of protein translocation from plasma membrane to internal membrane at 10000 nM after 2 to 5 mins by confocal microscopic analysis; type: cell-based; details: CHO-K1
Summary of the method: (§1)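 CHO-K1 cells were transiently transfected with human GFP-PKCα and imaged live by confocal microscopy 24 h later (488 nm excitation, 500–530 nm emission) every 30 s for 30 min after 10 μM ligand. Membrane/cytoplasm intensity ratio from 4 μm2 regions was normalized to time 0. n = 3–6.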

[3] = molecular target: T2, Protein kinase C alpha type; assay: Binding affinity to recombinant human GFP-tagged PKC-alpha expressed in CHOK1 cells assessed as induction of protein translocation from plasma membrane to internal membrane at 10000 nM after 5 to 15 mins by confocal microscopic analysis; type: cell-based; details: CHO-K1; summary of the method: as §1
[4] = molecular target: T3, Ras guanyl-releasing protein 3 (Homo sapiens) (UniProt Q8IV61); assay: Activation of RasGRP3 (unknown origin) overexpressed in HEK293 cells assessed as ERK1/2 phosphorylation at 1 to 10 uM after 30 mins by Western blot analysis; type: cell-based
T3 sequence (whole entry): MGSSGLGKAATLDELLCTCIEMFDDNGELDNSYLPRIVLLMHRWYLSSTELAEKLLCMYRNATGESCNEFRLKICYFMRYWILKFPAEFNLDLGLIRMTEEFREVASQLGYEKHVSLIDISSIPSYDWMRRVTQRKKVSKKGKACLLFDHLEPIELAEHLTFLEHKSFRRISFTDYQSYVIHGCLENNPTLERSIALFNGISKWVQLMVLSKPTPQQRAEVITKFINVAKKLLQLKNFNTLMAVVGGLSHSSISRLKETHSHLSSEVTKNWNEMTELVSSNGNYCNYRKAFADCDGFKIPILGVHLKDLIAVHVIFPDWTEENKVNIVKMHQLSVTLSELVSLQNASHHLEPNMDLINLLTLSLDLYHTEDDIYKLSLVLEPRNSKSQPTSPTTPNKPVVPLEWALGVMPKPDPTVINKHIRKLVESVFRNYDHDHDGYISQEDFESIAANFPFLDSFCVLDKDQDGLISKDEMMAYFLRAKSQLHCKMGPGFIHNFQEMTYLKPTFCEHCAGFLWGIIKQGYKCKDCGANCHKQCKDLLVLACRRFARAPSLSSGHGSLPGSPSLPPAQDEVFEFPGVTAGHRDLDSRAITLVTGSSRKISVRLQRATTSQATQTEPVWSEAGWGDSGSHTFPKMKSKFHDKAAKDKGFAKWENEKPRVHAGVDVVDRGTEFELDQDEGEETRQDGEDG

SMILES | Ki [1] [nM] | Activity [2] | Activity [3] | Activity [4]
CCCC(CCC)C(=O)OCC1(CO)C/C(=C\c2ccc3ccn(C)c3c2)C(=O)O1 (configuration not stated) | 0.87 | Active | Active | –
CCCC(CCC)C(=O)OCC1(CO)C/C(=C\c2cccc3c2ccn3C)C(=O)O1 (configuration not stated) | 1.55 | – | Active | –
CCCC(CCC)C(=O)OCC1(CO)C/C(=C\c2cccc3ccn(C)c23)C(=O)O1 (configuration not stated) | 0.69 | – | Active | –
CCCC(CCC)C(=O)OCC1(CO)C/C(=C\c2ccc3c(ccn3C)c2)C(=O)O1 (configuration not stated) | 0.41 | – | Active | –
CCCC(CCC)C(=O)OCC1(CO)C/C(=C\c2cn(C)c3ccccc23)C(=O)O1 (configuration not stated) | 0.25 | – | Active | Active
